The nature of assay [1]: Inhibition of alpha-glucosidase (unknown origin). Details: species or system Homo sapiens. Put shortly:
(§1)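 Single-point screen at 500 μM inhibitor, with acarbose as positive control. Derivatives exceeding 50% inhibition were taken on to a dose-response series at several concentrations to derive IC50. Values are mean ± SD, n = 3.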

A short description of assay [2]: Inhibition of alpha-glucosidase (unknown origin) at 500 uM relative to control. The conditions noted are these: Homo sapiens. Put shortly: as §1
The nature of assay [3]: Potency index, ratio of chepraecoxinA IC50 to test compound IC50 for inhibition of alpha-glucosidase (unknown origin). Conditions: Homo sapiens.
Assay [4] can be described thus: Non-competitve inhibition of alpha-glucosidase (unknown origin) by Dixon-plot analysis. Details: species or system Homo sapiens. The procedure, abridged:
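Kinetic study run at varied substrate concentrations. Inhibition type was assigned from a Lineweaver-Burk plot (Vm and Km compared), and the inhibition constant Ki was read from a Dixon plot.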

Each structure is given as a SMILES string.

In the case of `CCCCCCCC(=O)O[C@H]1CC[C@@](C)(C(=O)O)[C@H]2CC[C@@]34C[C@H](CC[C@H]3[C@]12C)[C@@H](C)C4`, the half-inhibitory concentration (IC50) (commonly the midpoint of a concentration-inhibition curve) in assay [1] worked out at 22.8 µM. Moreover, the inhibition (commonly the relative decrease from the control value, in per cent) in assay [2] turned out to be 95.5%.
Consider `C[C@H]1C[C@@]23CC[C@H]4[C@@](C)([C@@H](OC(=O)c5ccccc5)CC[C@@]4(C)C(=O)O)[C@@H]2CC[C@H]1C3`, for which, in assay [1], 45.4 µM corresponded to half-maximal inhibition (IC50).
In turn, `C=C1C[C@@]23CC[C@H]4[C@@](C)(/C(=N/O)CC[C@@]4(C)C(=O)O)[C@@H]2CC[C@H]1C3` returned a half-maximal inhibitory concentration (IC50) in assay [1] of 330 µM. This molecule had an inhibition in assay [2] of 77.2%.
Consider `C=C1C[C@@]23CC[C@H]4[C@@](C)(C(=O)CC[C@@]4(C)C(=O)O)[C@@H]2CC[C@H]1C3`, for which the inhibition in assay [2] came out at 19.4%.
On to `C[C@H]1C[C@@]23CC[C@H]4[C@@](C)([C@@H](OC(=O)c5cccnc5)CC[C@@]4(C)C(=O)O)[C@@H]2CC[C@H]1C3`, for which the IC50 in assay [1] is 71.4 µM. Further, the inhibition in assay [2] is 93%.
`C[C@H]1C[C@@]23CC[C@H]4[C@@](C)([C@@H](OC(=O)/C=C/c5ccccc5)CC[C@@]4(C)C(=O)O)[C@@H]2CC[C@H]1C3` yielded a half-maximal inhibitory concentration (IC50) in assay [1] of 17.1 µM. In addition, the Ratio IC50 in assay [3] came to 17.
`C[C@H]1C[C@@]23CC[C@H]4[C@](C)([C@@H]2CC[C@H]1C3)[C@@H](O)CC[C@@]4(C)C(=O)O`: in assay [2], the inhibition was 17.3%.
The same measure, in the same setting: in the case of `C=C1[C@H]2CC[C@@H]3[C@@](CC[C@H]4[C@@]3(C)[C@@H](OC(C)=O)CC[C@@]4(C)C(=O)O)(C2)[C@H]1O` it was 22.1%.
In assay [1], `C[C@H]1C[C@@]23CC[C@H]4[C@@](C)([C@@H](OC(=O)C5CCCCC5)CC[C@@]4(C)C(=O)O)[C@@H]2CC[C@H]1C3` returned an IC50 of 16.1 µM. Further, in assay [3], the Ratio IC50 amounted to 17. For the same molecule, the Ki – broadly, a measure of affinity in units of concentration, obtained from inhibition or displacement – in assay [4] is 19.4 µM.
In assay [2], `C[C@H]1C[C@@]23CC[C@H]4[C@@](C)(C(=O)CC[C@@]4(C)C(=O)O)[C@@H]2CC[C@H]1C3` yielded an inhibition of 13.2%.
For the molecule `CCCC(=O)O[C@H]1CC[C@@](C)(C(=O)O)[C@H]2CC[C@@]34C[C@H](CC[C@H]3[C@]12C)[C@@H](C)C4`, the 50% inhibitory concentration (IC50) in assay [1] stood at 48.4 µM. The same molecule yielded an inhibition in assay [2] of 98%.
Regarding `C=C1C(=O)[C@@]23CC[C@H]4[C@@](C)([C@@H](OC(C)=O)CC[C@@]4(C)C(=O)O)[C@@H]2CC[C@H]1C3`, the inhibition in assay [2] was found to be 18.6%.
The same measure, in the same setting: as for `CC(=O)O[C@H]1CC[C@@](C)(C(=O)O)[C@H]2CC[C@@]34C[C@H](CC[C@H]3[C@]12C)[C@@]1(CO1)C4`, the figure is 9.6%.
The molecule `CC(=O)O[C@H]1CC[C@@](C)(C(=O)O)[C@H]2CC[C@]34CC(=O)[C@@H](CC[C@H]3[C@]12C)C4` had an IC50 in assay [1] of 262 µM. Besides, in assay [2], the inhibition came out at 78.8%.
On the same counts, the results for `C[C@H]1O[C@H](O[C@H]2[C@H](O)[C@@H](O)[C@@H](O[C@H]3[C@H](O)[C@@H](O)C(O)O[C@@H]3CO)O[C@@H]2CO)[C@H](O)[C@@H](O)[C@@H]1N[C@H]1C=C(CO)[C@@H](O)[C@H](O)[C@H]1O` (stereo not given in full) [ACARBOSE] are 130 µM and 79.8%.
On to `C=C1C[C@@]23CC[C@H]4[C@@](C)([C@@H](OC(C)=O)CC[C@@]4(C)C(=O)OC)[C@@H]2CC[C@H]1C3`, for which, in assay [2], the inhibition came to 45.4%.
In the case of `CCCCC/C=C/C(=O)O[C@H]1CC[C@@](C)(C(=O)O)[C@H]2CC[C@@]34C[C@H](CC[C@H]3[C@]12C)[C@@H](C)C4`, it took 16.9 µM to reach half-maximal inhibition in assay [1] (IC50). The same molecule showed an inhibition in assay [2] of 91.8%. Besides, in assay [3], the Ratio IC50 was determined as 17.
The molecule `COC(=O)[C@]1(C)CC[C@H](OC(C)=O)[C@@]2(C)[C@@H]3CC[C@H]4C[C@@]3(CC[C@@H]21)C[C@@H]4C` had an inhibition in assay [2] of 11.4%.
Still for that read-out and setting: as for `CC(=O)O[C@H]1CC[C@@](C)(C(=O)O)[C@H]2CC[C@@]34C[C@H](CC[C@H]3[C@]12C)[C@@](O)(CO)C4`, the figure is 7.5%.
In turn, `CC(=O)O[C@H]1CC[C@@](C)(C(=O)O)[C@H]2CC[C@@]34C[C@H](CC[C@H]3[C@]12C)[C@@H](C)C4` gave an IC50 in assay [1] of 146 µM. In addition, in assay [2], the inhibition was found to be 98.4%. The Ratio IC50 in assay [3] was 2.
Consider `CCCCCCCCCCCCCCCCCC(=O)O[C@H]1CC[C@@](C)(C(=O)O)[C@H]2CC[C@@]34C[C@H](CC[C@H]3[C@]12C)[C@@H](C)C4`, for which, in assay [1], inhibition was half-maximal at 32 µM (IC50). For the same molecule, the inhibition in assay [2] was 94.2%.
`C=C1C[C@@]23CC[C@H]4[C@](C)([C@@H]2CC[C@H]1C3)[C@@H](O)CC[C@@]4(C)C(=O)O` showed an IC50 in assay [1] of 538 µM. Besides, the inhibition in assay [2] came to 52%.
On to `C[C@H]1C[C@@]23CC[C@H]4[C@@](C)([C@@H](OC(=O)CCC(=O)O)CC[C@@]4(C)C(=O)O)[C@@H]2CC[C@H]1C3`, for which the inhibition in assay [2] is 17.8%.
`C=C1C[C@@]23CC[C@H]4[C@@](C)([C@@H](OC(C)=O)CC[C@@]4(C)C(=O)O)[C@@H]2CC[C@H]1C3` came in with an IC50 in assay [1] of 274 µM. The molecule also came in with an inhibition in assay [2] of 95%.
